Tests used:
[1] = target: Matrix metalloproteinase-9 (Bos taurus, UniProt P52176); assay: Inhibition of bovine arterial endothelial cell MMP9; assay type: cell-based
[2] = target: Epidermal growth factor receptor (Homo sapiens, UniProt P00533); assay: Inhibition of human A431 cell EGFRK assessed as 32P phosphorylation by scintillation counter; assay type: cell-based; conditions: a-431
Outline: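 Solubilized A431 cell lysate, debris removed, incubated with or without EGF for 30 min at 25 °C. Reaction started with [γ-³²P]ATP, 10 min at 0 °C. After stopping and washing, receptor phosphorylation measured as ³²P by scintillation counting.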

[3] = target: Vascular endothelial growth factor receptor 1 (Homo sapiens, UniProt P17948); assay: Inhibition of Flt1 expressed in mouse NIH3T3 cells by autoradiography; assay type: cell-based
[4] = Radiosensitizing activity in mouse EMT6/KU cells assessed as enhancement ratio reducing surviving fraction of cells at […] after 5 to 7 days; assay type: functional
Outline: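 They were then irradiated with 6 MV X-rays at 2.0 Gy/min, replated, and scored for colonies after 5–7 days. Survival curves were least-squares fitted. ER is the ratio of radiation doses giving 1% survival.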

Gallus gallus = species: Gallus gallus; assay: Antiangiogenic activity in chick embryo chorioallantoic membrane assessed as number of eggs showing 3 mm avascular zone at 100 ug relative to control; assay type: functional, tissue-based
Outline: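 Chick CAM assay on 4-day-old embryos in shell; 10 µL sample in 1% methyl cellulose/0.9% NaCl applied inside a ring on the CAM, 48 h at 37.6 °C, then fat emulsion injected to show vessels. Six eggs per group, repeated more than three times. Inhibition (%) = eggs with ≥3 mm avascular zone around ring / eggs in group ×100.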

[5] = target: 72 kDa type IV collagenase (Homo sapiens, UniProt P08253); assay: Inhibition of human bowes melanoma cell MMP2
[6] = Radiosensitizing activity in mouse EMT6/KU cells assessed as enhancement ratio reducing surviving fraction of cells at 1 mM after 5 to 7 days; assay type: functional
Outline: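 EMT6/KU cells at 2×10⁶ cells/mL in drug-containing MEM in glass tubes, made hypoxic with 95% N₂/5% CO₂ for 60 min. Irradiated with 6 MV X-rays at 2.0 Gy/min, then plated. After 5–7 days replated for colony formation. Survival curves fitted by least squares; ER = ratio of radiation doses giving 1% survival.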

Vascular endothelial growth factor receptor 1, sequence (P17948 whole entry): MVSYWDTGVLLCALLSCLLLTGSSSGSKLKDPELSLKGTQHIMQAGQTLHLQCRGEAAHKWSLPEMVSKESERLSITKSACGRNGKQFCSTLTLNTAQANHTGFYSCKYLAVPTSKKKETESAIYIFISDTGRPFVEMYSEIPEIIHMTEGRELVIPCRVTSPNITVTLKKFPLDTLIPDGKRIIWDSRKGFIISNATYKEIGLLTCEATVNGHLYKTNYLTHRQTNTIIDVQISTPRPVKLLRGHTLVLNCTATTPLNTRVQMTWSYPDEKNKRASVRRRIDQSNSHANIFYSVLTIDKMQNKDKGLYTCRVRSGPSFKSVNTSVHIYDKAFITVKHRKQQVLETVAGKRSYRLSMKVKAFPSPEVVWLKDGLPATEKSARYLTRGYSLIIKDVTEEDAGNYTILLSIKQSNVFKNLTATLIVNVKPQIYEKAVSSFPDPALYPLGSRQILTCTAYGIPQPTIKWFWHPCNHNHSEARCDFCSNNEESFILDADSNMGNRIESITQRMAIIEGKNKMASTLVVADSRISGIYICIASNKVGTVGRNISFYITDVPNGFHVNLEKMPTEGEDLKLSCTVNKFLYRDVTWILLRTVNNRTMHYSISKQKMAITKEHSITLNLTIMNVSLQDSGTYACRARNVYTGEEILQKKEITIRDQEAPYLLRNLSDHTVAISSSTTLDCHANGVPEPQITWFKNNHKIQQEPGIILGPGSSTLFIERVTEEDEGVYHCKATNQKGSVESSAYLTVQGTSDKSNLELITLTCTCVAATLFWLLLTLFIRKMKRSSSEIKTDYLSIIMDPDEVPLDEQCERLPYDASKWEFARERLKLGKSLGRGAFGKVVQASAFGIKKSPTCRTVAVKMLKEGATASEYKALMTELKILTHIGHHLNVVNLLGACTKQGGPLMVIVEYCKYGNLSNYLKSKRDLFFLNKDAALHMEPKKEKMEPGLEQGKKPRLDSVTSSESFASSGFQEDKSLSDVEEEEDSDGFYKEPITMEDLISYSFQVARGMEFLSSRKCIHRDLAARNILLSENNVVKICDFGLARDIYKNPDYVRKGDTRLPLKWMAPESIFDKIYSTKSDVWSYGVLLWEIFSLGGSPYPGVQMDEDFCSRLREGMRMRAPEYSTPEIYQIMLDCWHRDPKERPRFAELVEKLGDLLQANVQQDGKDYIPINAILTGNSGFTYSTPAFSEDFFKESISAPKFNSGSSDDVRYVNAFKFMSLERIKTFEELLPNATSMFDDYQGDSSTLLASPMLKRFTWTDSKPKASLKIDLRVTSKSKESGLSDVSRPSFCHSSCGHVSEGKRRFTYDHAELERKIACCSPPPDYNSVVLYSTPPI
Epidermal growth factor receptor, sequence (P00533 whole entry): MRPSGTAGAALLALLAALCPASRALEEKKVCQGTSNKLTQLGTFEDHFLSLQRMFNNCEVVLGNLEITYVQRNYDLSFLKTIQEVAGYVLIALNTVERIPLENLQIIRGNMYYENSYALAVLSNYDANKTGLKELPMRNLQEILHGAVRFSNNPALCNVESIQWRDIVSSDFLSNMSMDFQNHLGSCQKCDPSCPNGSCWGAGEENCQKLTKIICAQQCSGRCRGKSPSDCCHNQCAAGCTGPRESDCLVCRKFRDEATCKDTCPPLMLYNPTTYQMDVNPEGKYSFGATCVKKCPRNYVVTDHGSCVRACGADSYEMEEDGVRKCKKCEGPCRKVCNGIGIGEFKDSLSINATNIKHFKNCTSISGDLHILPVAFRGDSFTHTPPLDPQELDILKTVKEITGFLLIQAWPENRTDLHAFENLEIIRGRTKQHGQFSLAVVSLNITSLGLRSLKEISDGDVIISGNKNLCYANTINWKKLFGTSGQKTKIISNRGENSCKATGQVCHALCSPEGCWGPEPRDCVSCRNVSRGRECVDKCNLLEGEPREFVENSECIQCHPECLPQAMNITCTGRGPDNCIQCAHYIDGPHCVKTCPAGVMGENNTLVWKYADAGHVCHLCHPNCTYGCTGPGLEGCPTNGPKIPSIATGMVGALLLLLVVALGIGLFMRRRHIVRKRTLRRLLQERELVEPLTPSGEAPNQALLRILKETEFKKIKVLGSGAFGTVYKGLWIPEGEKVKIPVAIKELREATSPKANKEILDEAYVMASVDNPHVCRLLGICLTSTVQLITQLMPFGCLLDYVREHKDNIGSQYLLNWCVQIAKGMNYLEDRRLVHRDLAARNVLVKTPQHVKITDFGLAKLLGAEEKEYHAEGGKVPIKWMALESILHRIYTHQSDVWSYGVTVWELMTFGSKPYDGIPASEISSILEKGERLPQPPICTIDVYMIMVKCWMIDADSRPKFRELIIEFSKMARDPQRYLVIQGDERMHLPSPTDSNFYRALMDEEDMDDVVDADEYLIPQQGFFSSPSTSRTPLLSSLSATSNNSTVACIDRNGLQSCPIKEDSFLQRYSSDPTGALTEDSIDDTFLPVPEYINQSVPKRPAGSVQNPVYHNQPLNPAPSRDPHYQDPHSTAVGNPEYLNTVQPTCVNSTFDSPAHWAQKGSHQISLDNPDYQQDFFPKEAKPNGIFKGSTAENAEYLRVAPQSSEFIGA
Matrix metalloproteinase-9, sequence (P52176 whole entry): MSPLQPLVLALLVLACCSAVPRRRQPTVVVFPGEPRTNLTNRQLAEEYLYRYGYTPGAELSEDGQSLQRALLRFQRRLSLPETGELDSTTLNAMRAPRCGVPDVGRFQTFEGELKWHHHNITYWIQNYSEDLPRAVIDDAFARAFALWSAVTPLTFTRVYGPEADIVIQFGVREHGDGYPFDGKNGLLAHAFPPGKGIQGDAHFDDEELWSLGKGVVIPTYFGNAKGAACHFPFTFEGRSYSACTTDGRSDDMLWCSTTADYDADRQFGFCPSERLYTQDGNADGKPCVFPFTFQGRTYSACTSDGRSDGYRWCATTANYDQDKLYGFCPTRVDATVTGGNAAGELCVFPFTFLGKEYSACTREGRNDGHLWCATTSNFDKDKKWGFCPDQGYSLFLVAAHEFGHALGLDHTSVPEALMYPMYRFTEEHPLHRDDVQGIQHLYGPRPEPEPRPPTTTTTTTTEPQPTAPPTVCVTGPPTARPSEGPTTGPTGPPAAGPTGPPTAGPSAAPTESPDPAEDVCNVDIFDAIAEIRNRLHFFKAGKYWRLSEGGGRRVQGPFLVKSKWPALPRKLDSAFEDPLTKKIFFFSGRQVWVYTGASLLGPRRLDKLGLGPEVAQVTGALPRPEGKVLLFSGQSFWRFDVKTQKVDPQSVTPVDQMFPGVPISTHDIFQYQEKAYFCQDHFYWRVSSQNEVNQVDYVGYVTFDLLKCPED
72 kDa type IV collagenase, sequence (P08253 whole entry): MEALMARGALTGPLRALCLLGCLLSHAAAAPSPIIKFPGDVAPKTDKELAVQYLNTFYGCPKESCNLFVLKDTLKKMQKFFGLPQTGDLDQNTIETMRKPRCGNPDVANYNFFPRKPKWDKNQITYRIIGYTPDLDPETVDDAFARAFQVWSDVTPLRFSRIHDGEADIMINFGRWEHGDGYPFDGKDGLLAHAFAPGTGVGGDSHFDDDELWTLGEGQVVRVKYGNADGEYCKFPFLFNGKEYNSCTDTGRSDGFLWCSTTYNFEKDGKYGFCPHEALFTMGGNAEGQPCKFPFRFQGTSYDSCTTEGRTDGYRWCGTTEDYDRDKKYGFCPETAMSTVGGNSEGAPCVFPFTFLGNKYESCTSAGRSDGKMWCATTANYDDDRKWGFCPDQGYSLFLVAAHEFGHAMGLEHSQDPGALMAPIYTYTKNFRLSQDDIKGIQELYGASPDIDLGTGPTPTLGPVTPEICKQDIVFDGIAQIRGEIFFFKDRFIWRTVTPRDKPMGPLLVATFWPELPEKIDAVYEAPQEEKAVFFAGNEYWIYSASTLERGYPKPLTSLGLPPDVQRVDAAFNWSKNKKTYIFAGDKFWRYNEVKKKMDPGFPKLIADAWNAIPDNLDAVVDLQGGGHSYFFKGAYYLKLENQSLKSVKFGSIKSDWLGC

Row | IC50 [1] | IC50 [2] | IC50 [3] | IC50 [5] | SMILES | Ratio [4] | inhibition (Gallus gallus) | Ratio [6]
1 | 67 µM⁻¹ | 1.8 µM⁻¹ | 18.4 µM⁻¹ | – | CC(C)(C)c1ccc(OC[C@@H](Cn2ccnc2[N+](=O)[O-])OC(=O)c2ccc(NC=C3C(=O)C=CC3=O)cc2)cc1 | – | – | –
2 | – | 23 µM⁻¹ | – | – | COC[C@H](Cn1ccnc1[N+](=O)[O-])OC(=O)c1ccc(NC=C2C(=O)C=CC2=O)cc1 | – | – | –
3 | > 240 µM⁻¹ | – | – | > 240 µM⁻¹ | COC[C@@H](Cn1ccnc1[N+](=O)[O-])OC(=O)c1ccc(NC(=O)C(F)(F)F)cc1 | 2.02 | 43% | –
4 | 53 µM⁻¹ | – | 23.4 µM⁻¹ | 24 µM⁻¹ | COC[C@@H](Cn1ccnc1[N+](=O)[O-])OC(=O)c1ccc(NC=C2C(=O)C=CC2=O)cc1 | – | – | –
5 | 103 µM⁻¹ | 18.4 µM⁻¹ | 184 µM⁻¹ | 183 µM⁻¹ | CC(C)(C)c1ccc(OC[C@H](Cn2ccnc2[N+](=O)[O-])OC(=O)c2ccc(NC=C3C(=O)C=CC3=O)cc2)cc1 | – | – | –
6 | – | – | – | – | O=C(Cn1ccnc1[N+](=O)[O-])NCCO [ETANIDAZOLE] | – | – | 1.72
7 | > 240 µM⁻¹ | – | – | > 240 µM⁻¹ | COC[C@H](Cn1ccnc1[N+](=O)[O-])OC(=O)c1ccc(NC(=O)C(F)(F)F)cc1 | 1.84 | 83% | –
